# Results pooled from the literature.
# Lines come from different studies, so protocols differ.
# Read-out: cell growth or viability
Structure (SMILES),cell line,assay,conditions,IC50
O=C1CCC(N2C(=O)c3cccc4c(Cc5ccc(CN6CCNCC6)cc5)ccc2c34)C(=O)N1 (centres unmarked),NCI-H929,,,0.00073 µM
CN1CCC(NC2CCc3[nH]c4c(C(N)=O)ccc(-c5ccccc5Cl)c4c3C2)CC1 (centres unmarked),DOHH-2,,96 h,0.0247 µM
O=C1CCC(N2C(=O)c3cccc4c(Cn5cc(C6CCNCC6)nn5)ccc2c34)C(=O)N1 (centres unmarked),NCI-H929,,,0.00621 µM
Cc1nc(Nc2ncc(C(=O)Nc3c(C)cccc3Cl)s2)cc(N2CC[C@H](O)C2)n1,JVM13,ATP luminescence,72 h,> 10 µM
O=C(Nc1ccc(Br)cc1)Nc1nc2cc(-c3ccc4ncn(Cc5ccccc5)c(=O)c4c3)ccc2s1,PC-9,MTT,72 h,> 20 µM
COc1ccc(Nc2ncnc3c2ncn3Cc2ccc(C(=O)Nc3ccccc3N)cc2)cc1,Raji,MTT,72 h,11 µM
COc1cccc(NC(=O)Nc2nc3cc(-c4ccc5ncn(CCN6CCOCC6)c(=O)c5c4)ccc3s2)c1,PC-9,MTT,72 h,> 20 µM
O=C1CC[C@H](N2C(=O)c3cccc4c(Cc5ccc(CN6CCOCC6)cc5)ccc2c34)C(=O)N1,NCI-H929,,,6e-05 µM
Cc1ccc(NC(=O)Nc2nc3cc(-c4ccc5ncn(Cc6ccccc6)c(=O)c5c4)ccc3s2)cc1,PC-9,MTT,72 h,> 20 µM
COc1cc(C2C3=C(Nc4nc(SC)[nH]c(=O)c42)c2ccccc2C3=O)ccc1O (centres unmarked),SK-OV-3,MTT,72 h,> 1000 µM
O=C(NO)c1ccc(Cn2cnc3c(Nc4ccc(Cl)cc4)ncnc32)cc1,Raji,MTT,72 h,0.36 µM
O=C1CCC(N2C(=O)c3cccc4c(Cc5cnn(C6CCNCC6)c5)ccc2c34)C(=O)N1 (centres unmarked),NCI-H929,,,0.00016 µM
Cc1cc(C)cc(NC(=O)Nc2nc3cc(-c4ccc5ncn(Cc6ccccc6)c(=O)c5c4)ccc3s2)c1,PC-9,MTT,72 h,> 20 µM
O=C(NO)c1ccc(Cn2cnc3c(Nc4ccc(Br)cc4F)ncnc32)cc1,Raji,MTT,72 h,0.23 µM
O=C1CCC(N2C(=O)c3cccc4c(Cc5ccc(CN6CCNCC6)nc5)ccc2c34)C(=O)N1 (centres unmarked),NCI-H929,,,0.0135 µM
COc1ccc(Nc2ncnc3c2ncn3Cc2ccc(C(=O)NO)cc2)cc1,Raji,MTT,72 h,0.43 µM
COc1cccc(NC(=O)Nc2nc3cc(-c4ccc5ncn(CCC6CCCCC6)c(=O)c5c4)ccc3s2)c1,PC-9,MTT,72 h,> 20 µM
CCCc1cc2cc(-n3nc(C)c4c3CC(C)(C)CC4=O)cc(N3CCC(O)CC3)c2c(=O)[nH]1,SK-OV-3,MTS,,2.98 µM
O=C(Nc1nc2cc(-c3ccc4ncn(Cc5ccccc5)c(=O)c4c3)ccc2s1)NC1CCCCC1,PC-9,MTT,72 h,> 20 µM
COc1cc(C2C3=C(COC3=O)N(CCO)c3cc4c(cc32)CCC4)cc(OC)c1OC (centres unmarked),EMT6,ATP luminescence,48 h,0.18 µM
